Screening data: PubChem BioAssay, several laboratories
PHOSPHO1 block = inhibitors of human PHOSPHO1 phosphatase | recombinant PHOSPHO1, absorbance phosphatase assay | inhibition, % at 13.3 µM | actives 1.1% (n = 290,000); in the data active = inhibition above about 60%
APOBEC3G inh = APOBEC3G (human) deaminase inhibition; inhibition, % at 20 µM; Q9HC16; recombinant A3G, ssDNA deamination FAM/TAMRA fluorescence; actives 0.28% (n = 330,000);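 active = inhibition of at least 40% at 20 µM, with no more than 30% in the related APOBEC3A deaminase screen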;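 note: plate controls were DMSO wells with A3G for no effect and wells lacking A3G enzyme for full effect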
Tb MetRS inh = blocks T. brucei methionyl-tRNA synthetase activity; actives 0.4% (n = 360,000); AID 624268; inhibition, % at 11.9 µM; purified T. brucei MetRS, ATP depletion, Kinase-Glo luminescence;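 active = inhibition above a per-plate cutoff of the control wells' mean inhibition plus 3 SD, cut at about 5.5% in these data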;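 note: 0% = DMSO wells median and 100% = median of wells with control inhibitor compound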
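technique = Kinase-Glo luminescence, ATP depletion format | system = purified MetRS (methionyl-tRNA synthetase) enzyme from Trypanosoma brucei | timing = 15 min preincubation, 2 h reaction, all 25 °C | evaluation = percent inhibition versus plate control medians | dosing = single dose, 11.9 µM final nominal, 0.9% final DMSO | also added = substrates ATP, L-methionine and bulk Escherichia coli tRNA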
A3A deaminase = inhibitors of human APOBEC3A DNA deaminase. actives 0.41% (n = 330,000). inhibition, % at 20 µM. AID 493011. recombinant A3A, FAM/TAMRA ssDNA deamination fluorescence. P31941;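 active = at least 40% inhibition at 20 µM here, with at most 30% in a related deaminase screen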;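 note: plate controls were A3A with DMSO for no effect and wells lacking A3A enzyme for full effect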
p-CIP stab down = compounds decreasing mouse p/CIP protein stability; Q05BA5; decrease of EGFP signal, % at 10 µM; F442A p/CIP-EGFP cells, EGFP fluorescence, 16 h; AID 1984; actives 0.01% (n = 290,000);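 active = EGFP signal decrease of at least 30% at 10 µM or well 3 SD below plate mean, unless failing retest; inactive = the rest, including hits failing retest or dose response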
* = called active by the depositor; . = not tested or not shown. Shown are actives, neighbours in structure and some others; about 1.8% of the full set was active somewhere.

SMILES | PHOSPHO1 block | APOBEC3G inh | Tb MetRS inh | A3A deaminase | p-CIP stab down
Cc1onc(-c2ccccc2)c1C(=O)N/N=C/c1c(F)cccc1Cl | 33 | -10 | 0 | -1 | 2
COc1ccc(-n2c(SCC(=O)Nc3ccc(C(=O)O)cc3)nnc2-c2ccccc2)cc1OC | 2 | -9 | 0 | -2 | -1
Cc1cc(C)n2nc(CC(=O)NCc3ccc(F)cc3)nc2n1 | 0 | -4 | 0 | -2 | 9
N#CCCn1cc(C=C(C#N)C#N)c(-c2ccc(Cl)cc2)n1 | 60* | -6 | -1 | -2 | -20
COc1cccc(/C=N/n2c(=S)n(C)c3ccccc32)c1OC | 73* | -5 | 0 | -3 | -10
CCOc1ccc(N(C)S(=O)(=O)c2c[nH]c(C(=O)OC)c2)cc1 | 65* | -8 | 0 | -3 | 1
CSc1nc2ccc(NC(=O)c3ccc(F)c(F)c3)cc2s1 | 17 | -5 | 0 | -3 | -3
CC1CCCC/C1=N\NC(=S)NCCc1ccccc1 (stereo not given) | -92 | -6 | 0 | -2 | -4
CCN1CCN(c2ccc(N3CCN(S(=O)(=O)c4cccc([N+](=O)[O-])c4)CC3)nn2)CC1 | . | . | 0 | . | .
O=C(c1ccco1)[C@@H]1[C@@H]2C(=O)N(c3ccc(Br)cc3)C(=O)[C@@H]2C2c3ccccc3C=CN21 (stereo not given in full) | 68* | . | 0 | . | -19
Cc1ccc(-c2nc(NC(=O)CSc3cc(C)c4ccccc4n3)ns2)cc1 | 60* | -4 | -1 | 2 | 1
CC1(C)N=C(N)NC(Nc2ccccc2Cl)=N1 | 1 | -2 | -1 | 3 | 3
FC(F)(F)c1ccccc1Nc1nccs1 | 95* | 6 | 0 | 0 | -4
CC1CCN(CCCNC(=O)c2ccc(N3CCCC3=O)cc2)CC1 | 64* | -2 | 0 | 2 | 0
COc1cccc(CC(NC(C)=O)C(=O)NC2CCN(C(=O)c3ccncc3)CC2)c1OC (stereo not given) | 14 | -6 | 0 | -3 | 1
COc1ccccc1N1CCN(S(=O)(=O)c2cc(Br)cnc2N)CC1 | 64* | -5 | 0 | -2 | -5
COc1ccc(NC(=O)COc2ccccc2)c(OC)c1 | -21 | -4 | 1 | -1 | 0
CCOC(=O)c1c(-c2ccc(-c3ccccc3)cc2)csc1NC(=O)C1C2CCC(O2)C1C(=O)O (stereo not given) | -19 | -5 | -1 | -2 | 5
CCOc1cc(/C=C2/NC(=O)NC2=O)cc(Br)c1OCc1ccc(C(=O)O)cc1 | 86* | -1 | 0 | 37 | 6
Cn1nnnc1SCc1ccc(C(=O)Nc2ccccc2F)cc1 | 56 | -5 | -1 | -1 | 0
O=C(CN(c1ccccc1)S(=O)(=O)c1ccccc1)NCCSCc1ccco1 | 72* | 8 | 0 | 12 | -16
Cc1cccc(N2CCN(C(=O)Cn3sc4nc(C)cc(C)c4c3=O)CC2C)c1 (stereo not given) | 15 | 53* | 0 | -4 | -3
C[N+]1(CCOc2ccc([N+](=O)[O-])cc2)CCOCC1 | 97* | 36 | -1 | 77 | -8
NC(=O)CC[C@@H]1NC(=O)[C@H](CO)NC(=O)c2cc([N+](=O)[O-])cc(I)c2NCCC[C@@H](C(N)=O)NC(=O)[C@H](Cc2ccc(O)cc2)NC1=O | 1 | -7 | . | 3 | -4
CC(C)OCCCNS(=O)(=O)c1ccc2c(c1)oc(=O)n2C | 11 | 18 | 0 | 7 | -22
SMILES | PHOSPHO1 block | APOBEC3G inh | Tb MetRS inh | A3A deaminase | p-CIP stab down
Cc1sc2c(c1C)C(=O)NC(c1cccc(O)c1)N2 (stereo not given) | 100* | 25 | . | 1 | 1
O=C(O)c1ccc(Sc2nnc3ccccn23)c([N+](=O)[O-])c1 | -3 | -3 | 0 | 0 | -3
C#CCNC(=O)C[C@@H]1C[C@@]2(C(=O)OC)CCCCC=C2N(Cc2ccc(Cl)cc2Cl)C1=O | . | . | 0 | . | .
CC(=O)c1ccc(-n2c(-c3cc(-c4ccco4)[nH]n3)n[nH]c2=S)cc1 | 97* | 37 | 0 | 2 | -8
CCCC(C)C(=O)Nc1nc(C)c(-c2csc(Nc3ccccc3OC)n2)s1 (stereo not given) | 74* | 11 | 0 | 0 | -2
O=S(=O)(c1ccc(Cl)cc1)N1CCSC1c1ccco1 (stereo not given) | 68* | -7 | -1 | 3 | 6
O=C(CC1Sc2ncnn2C1=O)Nc1ccccc1 (stereo not given) | 94* | 27 | -1 | -3 | -9
CC(OC(=O)[C@@H](NC(=O)c1ccco1)C(C)C)C(=O)Nc1ncc(Cl)cc1Cl (stereo not given in full) | . | -5 | 0 | -1 | .
CCOc1ccc(NC(=O)C2CCCN2C(=O)NC2CCCCC2)cc1 (stereo not given) | 28 | -8 | 0 | -2 | 3
COc1ccc(-c2cnn3c4c(c(C)nc23)CCN4C(C)C)cc1OC | 62* | -3 | 0 | -2 | -11
CCN(c1ccc(NC(=O)COC(=O)c2cccs2)cc1)C(C)C | 33 | -3 | -1 | -3 | -6
COc1ccc(-c2cc(-c3n[nH]c(=S)n3-c3ccccc3OC)[nH]n2)cc1 | 67* | -7 | 0 | -2 | 0
Cc1c(-n2c(-c3ccccc3)nc3ccccc3c2=O)c(=O)n(-c2ccccc2)n1C | 60* | -8 | 0 | -8 | -5
COC(=O)c1ccc(NC(=O)C2CCN(S(C)(=O)=O)CC2)cc1 | 2 | -6 | -1 | -4 | 4
O=C(COc1cccc2cccnc12)NNC(=O)Nc1ccccc1 | 61* | -7 | 0 | 3 | -10
C#CCSc1nccc(-c2nn(-c3ccc(C)cc3)ccc2=O)n1 | 81* | 1 | -1 | 2 | 6
CCCCCSc1nnc(-c2cc(Br)ccc2N)c(=O)[nH]1 | 95* | -1 | 0 | -2 | -9
Cc1ccc(N=C2NC(=O)/C(=C\c3cccs3)S2)cc1C | -10 | -10 | 0 | -1 | -21
Cc1ccc2[nH]c(=O)c(NC(N)=S)nc2c1 | -40 | 3 | 0 | 3 | 5
O=C1CSC(c2ccccc2)N1Cc1ccccc1 (stereo not given) | 30 | -3 | 0 | -2 | 6
CCOC(=O)CC(=O)CSc1nc2c(cc1C#N)CCCCCC2 | 76* | -6 | -1 | -3 | -4
CCOC(=O)CC(=O)Nc1ccc(C)cc1 | 16 | -1 | 0 | 1 | -3
O=C(c1ccccc1)c1coc2c1C(=O)c1ccccc1C2=O | -83 | -4 | 1 | -5 | 0
CSc1nc(-c2ccc(Cl)cc2)nn1S(=O)(=O)c1ccccc1 | -6 | -1 | -1 | 1 | -4
CC(C)(C)c1ccc(-c2n[nH]c(=S)n2C2CCCC2)cc1 | 91* | 0 | -1 | -4 | -6
O=C1CC(=O)N(Cc2ccco2)C(=S)N1 | 89* | 93 | 1 | 99 | -19
Cc1nc(NC(=O)c2ccccc2)sc1-c1csc(NCc2ccccc2)n1 | 17 | 0 | -1 | -2 | -5
